ChEMBL document CHEMBL3526151, “Reversible disulfide formation of the glutamate carboxypeptidase II inhibitor E2072 results in prolonged systemic exposures in vivo” (Drug Metab Dispos, 2012)

Legend:
[1] = Oral bioavailability in cynomolgus monkey at 5 mg/kg by LC-MS/MS analysis; assay type: ADME, organism-based, Macaca fascicularis; settings: in vivo
How it was run: (§1)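 Cynomolgus monkeys (n = 3) received a nominal 5 mg/kg dose in 50 mM HEPES, TCEP-treated to prevent disulfide formation. Dosing was either an IV bolus via cephalic or saphenous vein or oral. Arterial cannula blood was collected into NEM-containing heparinized tubes for up to 9 days and analyzed by LC-MS/MS. Noncompartmental analysis gave t1/2 = 0.693/λz and F% = dose-normalized mean AUCinf p.o./i.v. ×100.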

[2] = organism: Rattus norvegicus; assay: Drug recovery in Sprague-Dawley rat plasma stability experiment; settings: in vitro
[3] = Tmax in Sprague-Dawley rat at 1 mg/kg, po administered via gavage measured under fasted conditions by LC-MS/MS analysis; assay type: ADME, organism-based; parameters: dose 1 mg/kg, route oral; settings: in vivo
How it was run: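 Jugular-cannulated male Sprague-Dawley rats, 280–330 g, fasted overnight to 4 h post-dose. Single dose in 50 mM HEPES-buffered saline pH 7.4, by oral gavage or as tail-vein i.v. bolus. Blood into heparin/NEM tubes at 0–24 h. Plasma measured by LC-MS/MS; noncompartmental analysis; Tmax observed; Vd = dose/(AUCinf·λz).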

[4] = Cmax in cynomolgus monkey at 5 mg/kg, po by LC-MS/MS analysis; assay type: ADME, organism-based, Macaca fascicularis; parameters: dose 5 mg/kg, route oral; settings: in vivo; how it was run: as §1
[5] = Phase 1 metabolic stability in dog liver microsomes assessed as compound remaining at 10 uM measured for 1 hr by LC-MS/MS analysis; assay type: ADME, Canis lupus familiaris; settings: read-out: Stability
How it was run: (§2)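 Liver microsomes (0.5 mg/ml) were incubated with 10 µM compound (final) in 100 mM potassium phosphate, pH 7.4. An NADPH-regenerating system was present: 1.3 mM NADPH, 3.3 mM glucose 6-phosphate, 3.3 mM MgCl2, 0.4 U/ml G6PDH and 50 µM sodium citrate. Runs were in duplicate, with samples taken up to 1 h and quenched with acetonitrile containing internal standard. Loss of compound was followed by LC-MS/MS.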

[6] = Phase 1 metabolic stability in monkey liver microsomes assessed as compound remaining at 10 uM measured for 1 hr by LC-MS/MS analysis; assay type: ADME, Macaca mulatta; settings: rhesus monkey, read-out: Stability; how it was run: as §2
[7] = AUC(0 to infinity) in Sprague-Dawley rat at 30 mg/kg, iv administered as bolus injection measured under fasted conditions by LC-MS/MS analysis; assay type: ADME, organism-based; parameters: time infinity, dose 30 mg/kg, route intravenous; settings: plasma
How it was run: (§3)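 Male Sprague-Dawley rats (280–330 g), jugular vein cannulated, fasted overnight until 4 h post-dose. Single tail-vein bolus of 0.1, 1, 10 or 30 mg/kg in 50 mM HEPES buffered saline, pH 7.4. Blood drawn 0–24 h into heparin tubes containing NEM. Plasma quantified by LC-MS/MS after NEM derivatization. Noncompartmental analysis: AUClast by linear trapezoidal rule, Cl = dose/AUC0-∞. Mean ± S.D., n = 4–9.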

[8] = AUC(0 to last) in Sprague-Dawley rat at 1 mg/kg, iv administered as bolus injection measured under fasted conditions by LC-MS/MS analysis; assay type: ADME, organism-based; parameters: time 0 - last, dose 1 mg/kg, route intravenous; settings: plasma; how it was run: as §3
[9] = Half life in Sprague-Dawley rat at 0.1 mg/kg, iv administered as bolus injection measured under fasted conditions by LC-MS/MS analysis; assay type: ADME, organism-based; parameters: dose 0.1 mg/kg, route intravenous; settings: in vivo
[10] = AUC(0 to last) in Sprague-Dawley rat at 30 mg/kg, po administered via gavage measured under fasted conditions by LC-MS/MS analysis; assay type: ADME, organism-based; parameters: time 0 - last, dose 30 mg/kg, route oral; settings: plasma
How it was run: (§4)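 Fasted male Sprague-Dawley rats (280–330 g) received 0.1, 1, 10 or 30 mg/kg by oral gavage in 50 mM HEPES buffered saline, pH 7.4. Blood drawn at 0.25–24 h into heparin/NEM tubes; plasma analyzed by LC-MS/MS. Cmax taken as observed. AUC by linear trapezoidal rule with extrapolation by λz. Cl/F and Vd/F reported. Mean ± S.D., n = 4–9.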

[11] = AUC(0 to infinity) in Sprague-Dawley rat at 1 mg/kg, iv administered as bolus injection measured under fasted conditions by LC-MS/MS analysis; assay type: ADME, organism-based; parameters: time infinity, dose 1 mg/kg, route intravenous; settings: plasma; how it was run: as §3
[12] = Phase 2 metabolic stability in mouse liver microsomes assessed as compound remaining at 10 uM measured for 1 hr by LC-MS/MS analysis in absence of cofactors; assay type: ADME; settings: read-out: Stability
How it was run: (§5)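 Glucuronidation in liver microsomes of the named species, 0.5 mg/ml protein, compound at 10 μM final, in 50 mM Tris-HCl pH 7.5 with 8 mM MgCl2 and 25 μg/ml alamethicin. Preincubated at 37°C, then started with 2 mM UDPGA (final); cofactor-free controls run alongside. Duplicate reactions, sampled up to 1 h, quenched with cold acetonitrile plus internal standard; disappearance followed by LC-MS/MS.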

[13] = AUC(0 to infinity) in Sprague-Dawley rat at 1 mg/kg, po administered via gavage measured under fasted conditions by LC-MS/MS analysis; assay type: ADME, organism-based; parameters: time infinity, dose 1 mg/kg, route oral; settings: plasma; how it was run: as §4
[14] = Phase 2 metabolic stability in human liver microsomes assessed as compound remaining at 10 uM measured for 1 hr by LC-MS/MS analysis; assay type: ADME; settings: read-out: Stability
How it was run: (§6)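 For glucuronidation, compound was preincubated at 37°C in 50 mM Tris-HCl, pH 7.5, with 0.5 mg/ml liver microsomes, 8 mM MgCl2 and 25 µg/ml alamethicin. Reactions were started in duplicate with 2 mM UDPGA (final). Samples were taken up to 1 h, quenched with acetonitrile containing internal standard, and compound disappearance was measured by LC-MS/MS.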

[15] = AUC(0 to last) in Sprague-Dawley rat at 10 mg/kg, po administered via gavage measured under fasted conditions by LC-MS/MS analysis; assay type: ADME, organism-based; parameters: time 0 - last, dose 10 mg/kg, route oral; settings: plasma; how it was run: as §4
[16] = Primary phase half life in Sprague-Dawley rat at 10 mg/kg, iv by LC-MS/MS analysis; assay type: ADME, organism-based; parameters: dose 10 mg/kg, route intravenous; settings: in vivo, read-out: alphat1/2 (converted)
[17] = Phase 2 metabolic stability in dog liver microsomes assessed as compound remaining at 10 uM measured for 1 hr by LC-MS/MS analysis; assay type: ADME, Canis lupus familiaris; settings: read-out: Stability; how it was run: as §6
[18] = Cmax in Sprague-Dawley rat plasma at 10 mg/kg, po administered as single dose by LC-MS/MS analysis; assay type: ADME, organism-based; parameters: dose 10 mg/kg, route oral
How it was run: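 Male Sprague-Dawley rats were dosed orally with 10 mg/kg/day, either once or daily for 5 days; n = 4 per group. Blood was taken by cardiac puncture and liver, kidney, brain and sciatic nerve were collected at 0–8 h post-dose. Tissues were homogenized in PBS containing NEM at equal volume per gram. NEM-derivatized analyte was extracted with methanol and quantified by LC-MS/MS (1–5000 ng/ml). Cmax is the observed value.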

[19] = Apparent oral clearance in Sprague-Dawley rat at 30 mg/kg, po administered via gavage measured under fasted conditions by LC-MS/MS analysis; assay type: ADME, organism-based; parameters: dose 30 mg/kg, route oral; settings: in vivo; how it was run: as §4
[20] = Cmax in Sprague-Dawley rat at 1 mg/kg, po administered via gavage measured under fasted conditions by LC-MS/MS analysis; assay type: ADME, organism-based; parameters: dose 1 mg/kg, route oral; settings: in vivo; how it was run: as §4
[21] = Volume of distribution in cynomolgus monkey at 5 mg/kg, iv administered as bolus injection by LC-MS/MS analysis; assay type: ADME, organism-based, Macaca fascicularis; parameters: dose 5 mg/kg, route intravenous; settings: in vivo
How it was run: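 Monkey i.v. bolus at 5 mg/kg nominal (n=3), TCEP-treated HEPES solution, via cephalic or saphenous vein. Arterial blood into NEM tubes over 9 days. Plasma measured by LC-MS/MS; Vd = dose/(AUCinf·λz).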

[22] = Phase 2 metabolic stability in mouse liver microsomes assessed as compound remaining at 10 uM measured for 1 hr by LC-MS/MS analysis; assay type: ADME; settings: read-out: Stability; how it was run: as §5

SMILES: O=C(O)c1cccc(-c2cccc(CCS)c2C(=O)O)c1
- bioavailability [1]: 39.1%
- Drug recovery [2]: 60%
- Tmax [3]: 34.8 min
- Cmax [4]: 10500 ng/mL
- remaining at 1 h, 10 µM [5]: > 90%
- remaining at 1 h, 10 µM [6]: > 90%
- AUC(0-inf) [7]: 204000 ng·h/mL
- AUC(0-t) [8]: 12700 ng·h/mL
- half-life [9]: 138 min
- AUC(0-t) [10]: 76100 ng·h/mL
- AUC(0-inf) [11]: 13000 ng·h/mL
- remaining at 1 h, 10 µM [12]: > 90%
- AUC(0-inf) [13]: 3210 ng·h/mL
- remaining at 1 h, 10 µM [14]: > 90%
- AUC(0-t) [15]: 33400 ng·h/mL
- half-life [16]: 52.2 min
- remaining at 1 h, 10 µM [17]: > 90%
- Cmax [18]: 4920 ng/mL
- CL/F [19]: 8.5 mL/min/kg
- Cmax [20]: 1100 ng/mL
- Vd [21]: 0.72 L/kg
- remaining at 1 h, 10 µM [22]: > 90%
